{"source": "paper PMC10099996", "about": "(Chembiochem, 2022)", "key": {"[1]": {"system": "S. simulans 22", "experiment": "MIC determination", "assay_type": "cell-based", "conditions": "Table 1; lysogeny broth (LB) supplemented with 0.3 mM ZnSO4; 37 °C, 18 h; visual inspection; median of a minimum of triplicates", "summary_of_the_method": "(§1)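 Strains from glycerol stocks are grown overnight on blood agar at 37 °C. A single colony goes into TSB and grows at 37 °C to OD600 0.5, then is diluted 100-fold in ZnSO₄-supplemented LB to 10⁶ CFU mL⁻¹. Test compounds are 2-fold serially diluted in the same medium, in triplicate, and mixed with an equal volume of inoculum. Plates are sealed under breathable membranes and incubated 18 h at 37 °C, shaking at 600 rpm. MIC is read visually.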"}, "[2]": {"system": "S. aureus ATCC 29213 (MSSA)", "experiment": "MIC determination", "assay_type": "cell-based", "conditions": "Table 1; lysogeny broth (LB) supplemented with 0.3 mM ZnSO4; 37 °C, 18 h; visual inspection; median of a minimum of triplicates", "summary_of_the_method": "as §1"}, "[3]": {"system": "S. aureus USA300 (MRSA)", "experiment": "MIC determination", "assay_type": "cell-based", "conditions": "Table 1; lysogeny broth (LB) supplemented with 0.3 mM ZnSO4; 37 °C, 18 h; visual inspection; median of a minimum of triplicates", "summary_of_the_method": "as §1"}, "[4]": {"system": "E. faecium E980", "experiment": "MIC determination", "assay_type": "cell-based", "conditions": "Table 1; lysogeny broth (LB) supplemented with 0.3 mM ZnSO4; 37 °C, 18 h; visual inspection; median of a minimum of triplicates", "summary_of_the_method": "as §1"}, "[5]": {"conditions": "formation in vivo limits systemic applications; cited from earlier work"}, "[6]": {"conditions": "degradation product of bacitracin A; cited from earlier work"}}}
{"molecule": "CN[C@H](CC(C)C)C(=O)N[C@H]1C(=O)N[C@@H](CC(N)=O)C(=O)N[C@H]2C(=O)N[C@H]3C(=O)N[C@H](C(=O)N[C@H](C(=O)O)c4cc(O)cc(O)c4-c4cc3ccc4O)[C@H](O)c3ccc(c(Cl)c3)Oc3cc2cc(c3O[C@@H]2O[C@H](CO)[C@@H](O)[C@H](O)[C@H]2O[C@H]2C[C@](C)(N)[C@H](O)[C@H](C)O2)Oc2ccc(cc2Cl)[C@H]1O", "note": "[Vancomycin]", "values": [{"measurement": "MIC S. simulans 22", "setting": "[1]", "value": 0.5, "unit": "µg/mL"}, {"measurement": "MIC S. aureus ATCC 29213 (MSSA)", "setting": "[2]", "value": 1, "unit": "µg/mL"}, {"measurement": "MIC S. aureus USA300 (MRSA)", "setting": "[3]", "value": 2, "unit": "µg/mL"}, {"measurement": "MIC E. faecium E980", "setting": "[4]", "value": 0.5, "unit": "µg/mL"}]}
{"molecule": "bacitracin F", "values": [{"measurement": "nephrotoxicity", "setting": "[5]", "value": "nephrotoxic"}, {"measurement": "antibiotic activity", "setting": "[6]", "value": "inactive"}]}
